Experimental findings from ChEMBL document CHEMBL1143291, “Synthesis and structure-activity relationships of novel, substituted 5,6-dihydrodibenzo[a,g]quinolizinium P2X7 antagonists” (Bioorg Med Chem Lett, 2009) are described below.

A word on the IC50: it is the concentration that gives 50% inhibition. As a reminder, the inhibition is the relative decrease from the control value, in per cent.

Calls of active or inactive are those of the source. No cut-off for these calls is given here.

For test [1], the target named is T1, P2X purinoceptor 7 (Homo sapiens, UniProt Q99572).
T1 sequence (Q99572 whole entry): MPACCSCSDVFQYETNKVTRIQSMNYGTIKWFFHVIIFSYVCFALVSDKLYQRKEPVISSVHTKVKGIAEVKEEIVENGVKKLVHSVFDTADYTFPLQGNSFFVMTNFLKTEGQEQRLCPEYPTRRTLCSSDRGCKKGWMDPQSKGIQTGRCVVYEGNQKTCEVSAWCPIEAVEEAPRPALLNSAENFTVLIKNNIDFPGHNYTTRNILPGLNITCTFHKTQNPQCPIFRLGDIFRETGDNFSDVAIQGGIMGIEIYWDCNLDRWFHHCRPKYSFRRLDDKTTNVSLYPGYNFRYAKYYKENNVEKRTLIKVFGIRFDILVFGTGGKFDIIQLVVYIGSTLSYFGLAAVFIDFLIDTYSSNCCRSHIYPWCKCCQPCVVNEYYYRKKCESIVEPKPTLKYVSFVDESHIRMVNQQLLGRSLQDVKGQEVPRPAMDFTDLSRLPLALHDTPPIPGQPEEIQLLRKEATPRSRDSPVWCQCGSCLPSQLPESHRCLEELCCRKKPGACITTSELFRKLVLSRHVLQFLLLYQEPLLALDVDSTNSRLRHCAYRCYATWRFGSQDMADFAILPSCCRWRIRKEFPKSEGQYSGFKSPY
In words: Antagonist activity at human P2X7 receptor expressed in HEK293 cells assessed as inhibition of BzATP-induced fluorescent ethidium accumulation. The test is classed as functional, cell-based. In outline:
(§1)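 Adherent HEK293 cells stably transfected with human P2X7 cDNA were preincubated 30 min with compound. They were then resuspended at 2.5 × 10^6 cells/ml in 20 mM HEPES pH 7.4 with 140 mM KCl, 5 mM glucose, 1 mM EDTA and 0.1 mM ethidium bromide. BzATP was added to 1 mM for 120 min at 37 °C. Ethidium uptake was read by fluorescence (ex 530/20, em 590/20 nm).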

For test [2], the system named is THP-1. In words: Inhibition of Bz-ATP-induced IL1-beta release in LPS/IFN-gamma-differentiated human THP1 cells at 1 uM by ELISA. The test is classed as functional. Put shortly: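 THP-1 cells were differentiated for 3 h with 25 ng/ml LPS plus 10 ng/ml IFNγ. They were preincubated 30 min with 1 µM compound, then stimulated with 1 mM BzATP for 30 min. Supernatants were collected by centrifugation (1000 rpm, 5 min) and mature human IL-1β was measured by ELISA. Results are mean ± SD percent inhibition, n = 3.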

In test [3] the test system is THP-1. In words: Inhibition of Bz-ATP-induced IL1-beta release in LPS/IFN-gamma-differentiated human THP1 cells by ELISA. Type of test: functional, cell-based. In outline:
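Full concentration–response curves used THP-1 cells differentiated for 3 h with 25 ng/ml LPS and 10 ng/ml IFNγ. Cells were preincubated 30 min with compound, then stimulated 30 min with 1 mM BzATP. Mature IL-1β in the centrifuged supernatant was quantified by ELISA.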
(An ELISA detects its analyte on a solid surface through an enzyme-linked reagent.)

For test [4], the target named is T2, P2X purinoceptor 7 (Homo sapiens) (UniProt Q99572).
T2 sequence (whole entry): T1 sequence (Q99572 whole entry)
In words: Antagonist activity at human P2X7 receptor expressed in HEK293 cells assessed as inhibition of BzATP-induced fluorescent ethidium accumulation at 8 uM. Type of test: functional, cell-based. In outline:
as §1

Take `CCc1c2[n+](cc3c(OCc4cc(OC)c(OC)cc4[N+](=O)[O-])c(OC)ccc13)CCc1cc(OC)c(OC)cc1-2`: the IC50 was found to be 0.17 µM in test [1] and 0.175 µM in test [3]. The inhibition at 1 µM in test [2] was found to be 83%.
In the case of `CCc1c2[n+](cc3c(OCc4cccc(Cl)c4)c(OC)ccc13)CCc1cc(OC)c(OC)cc1-2`, in test [1], the 50% inhibitory concentration (IC50) came out at 2.66 µM. The compound further registered an inhibition at 1 µM in test [2] of 7%.
For the compound `CCc1c2[n+](cc3c(OCc4ccc(OCc5ccccc5)cc4)c(OC)ccc13)CCc1cc(OC)c(OC)cc1-2`, the IC50 in test [1] amounted to 2.81 µM. Moreover, in test [2], the outcome was inactive.
Take `CCc1c2[n+](cc3c(OCc4ccccc4C(F)(F)F)c(OC)ccc13)CCc1cc(OC)c(OC)cc1-2`: the IC50 in test [1] stood at 2.56 µM. The compound also registered an inhibition at 1 µM in test [2] of 13%.
For `CC[C@@H]1c2ccc(OC)c(OC)c2CN2CCc3cc4c(cc3[C@H]12)OCO4` (racemic) the same measures were 0.56 µM and 34%.
Turning to `COc1ccc2c(c[n+](C)c3c4cc5c(cc4ccc23)OCO5)c1OC`, in test [2], the result was inactive.
In the case of `COc1cc2c(cc1OC)-c1c(CC3CCCCC3)c3ccc(OC)c(OC)c3c[n+]1CC2`, the IC50 in test [1] amounted to 1.12 µM. Besides, 1 µM produced 17% inhibition in test [2].
Turning to `CCc1c2[n+](cc3c(OCc4cc(C)ccc4[N+](=O)[O-])c(OC)ccc13)CCc1cc(OC)c(OC)cc1-2`, in test [1], the IC50 was determined as 0.73 µM. This compound also gave an inhibition at 1 µM in test [2] of 40%.
With `CCc1c2[n+](cc3c(OCc4ccc(-c5ccccc5)cc4)c(OC)ccc13)CCc1cc(OC)c(OC)cc1-2`, the half-inhibitory concentration (IC50) in test [1] came out at 3.22 µM. For the same compound, the outcome in test [2] was inactive.
As to `CCc1c2[n+](cc3c(OC)c(OC)ccc13)CCc1cc3c(cc1-2)OCO3`, the IC50 in test [1] was 0.35 µM. For the same compound, in test [2], the inhibition at 1 µM amounted to 73%.
For the compound `COc1ccc2cc3[n+](cc2c1OC)CCc1cc2c(cc1-3)OCO2`, the inhibition in test [4] amounted to 7.03%.
On to `COc1ccc2c(Cc3c(F)cccc3Cl)c3[n+](cc2c1OC)CCc1cc2c(cc1-3)OCO2`, for which the IC50 in test [1] was 0.4 µM. Besides, in test [2], 1 µM produced 50% inhibition.
In the same order, the values of `CCc1c2[n+](cc3c(OCc4ccc(Br)cc4)c(OC)ccc13)CCc1cc(OC)c(OC)cc1-2` are 2.6 µM and 5%.
As to `CN([C@@H](Cc1ccc(OS(=O)(=O)c2cccc3cnccc23)cc1)C(=O)N1CCN(c2ccccc2)CC1)S(=O)(=O)c1cccc2cnccc12`, the IC50 in test [1] came to 0.34 µM; in test [3], 0.081 µM. In test [2], at 1 µM the inhibition was 79%.
For the compound `CCCC(I)c1c2[n+](cc3c(OC)c(OC)ccc13)CCc1cc3c(cc1-2)OCO3` (centres undefined), the IC50 in test [1] came out at 0.42 µM. This compound also came in with an inhibition at 1 µM in test [2] of 54%.
As for `CCCc1c2[n+](cc3c(OC)c(OC)ccc13)CCc1cc(OC)c(OC)cc1-2`, the IC50 in test [1] came out at 0.5 µM.
Same read-out and setting: next, `CCc1c2[n+](cc3c(OCc4cccc([N+](=O)[O-])c4C)c(OC)ccc13)CCc1cc(OC)c(OC)cc1-2`: 5.4 µM.
For `CCc1c2[n+](cc3c(OCc4ccccc4C)c(OC)ccc13)CCc1cc(OC)c(OC)cc1-2`, the IC50 in test [1] was found to be 5.02 µM. Also, in test [2], the outcome was inactive.
Regarding `CCc1c2[n+](cc3c(OCc4ccc(C(C)(C)C)cc4)c(OC)ccc13)CCc1cc(OC)c(OC)cc1-2`, the IC50 in test [1] worked out at 1.26 µM. In addition, testing at 1 µM in test [2] gave an inhibition of 33%.
In the same order, the values of `CCc1c2[n+](cc3c(OCc4ccc(Cl)nc4)c(OC)ccc13)CCc1cc(OC)c(OC)cc1-2` are 4.41 µM and 33%.
For the compound `COc1cc2c(cc1OC)-c1cc3ccc(OC)c(OC)c3c[n+]1CC2`, the result in test [4] was inactive.
In the case of `COc1cc(Cc2c3[n+](cc4c(OC)c(OC)ccc24)CCc2cc4c(cc2-3)OCO4)cc(OC)c1`, the IC50 in test [1] is 0.26 µM. The same compound showed an inhibition at 1 µM in test [2] of 39%.
Consider `CCc1c2[n+](cc3c(OCc4cc([N+](=O)[O-])ccc4OC)c(OC)ccc13)CCc1cc(OC)c(OC)cc1-2`, for which the IC50 in test [1] amounted to 0.42 µM. In addition, the inhibition at 1 µM in test [2] came out at 42%.
For `CCc1c2[n+](cc3c(OCc4cc(C)ccc4C)c(OC)ccc13)CCc1cc(OC)c(OC)cc1-2` the same measures were 1.53 µM and 8%.
On to `C=CCc1c2[n+](cc3c(OC)c(OC)ccc13)CCc1cc3c(cc1-2)OCO3`, for which the 50% inhibitory concentration (IC50) in test [1] was found to be 0.44 µM. This compound also registered an inhibition at 1 µM in test [2] of 71%.
In the case of `CCc1c2[n+](cc3c(OCc4ccc(F)cc4C(F)(F)F)c(OC)ccc13)CCc1cc(OC)c(OC)cc1-2`, the IC50 in test [1] was determined as 0.82 µM. The compound also displayed an inhibition at 1 µM in test [2] of 13%.
